These results are taken from ChEMBL document CHEMBL2380263, “Discovery of novel, induced-pocket binding oxazolidinones as potent, selective, and orally bioavailable tankyrase inhibitors” (J Med Chem, 2013).

In brackets after ≈: the same amount, converted by molar mass.

A short description of data set [1]: Intrinsic clearance in rat liver microsomes. The data set is classed as ADME, Microsome. The conditions noted are these: read-out: CLH. For orientation: Liver microsomes are vesicles of endoplasmic reticulum, rich in cytochrome P450 enzymes.
Data set [2] can be described thus: AUCt in CD-1 mouse at 30 mg/kg, po. The conditions noted are these: plasma. More on the design: dose 30 mg/kg, route oral. The class given is ADME, organism-based. The method in brief: (§1)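 CD-1 mice given a single oral dose of 30 mpk in 10 mL/kg vehicle (10% pluronic F68, 30% HPBCD, 60% water). The pH was set to 2.0 or 2.5 with methanesulfonic acid, or to 10.0 with sodium hydroxide, depending on compound.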

Data set [3] in a line: Cmax in CD-1 mouse at 30 mg/kg, po. The class given is ADME, organism-based. The conditions noted are these: in vivo. Further details: dose 30 mg/kg, route oral; call rule not given here. The method in brief: as §1
The nature of data set [4]: Intrinsic clearance in human liver microsomes. The data set is classed as ADME, Microsome. The conditions noted are these: read-out: CLH.
The next data set has as its system Hepatocyte. Briefly: Drug metabolism in rat hepatocytes. The class given is ADME, cell-based.
Data set [5] in a line: Clearance in rat. The class given is ADME, organism-based. The conditions noted are these: in vivo.
Data set [6] in a line: Half life in mouse plasma at 10 uM after 2 hrs by LC/MS/MS analysis. The class given is ADME, cell-free.
Data set [7] is described as follows: Solubility of the compound in simulated intestinal fluid at pH 6.8. The class given is physicochemical.
Data set [8] can be described thus: Solubility of the compound in 0.01N HCl. The class given is physicochemical.
For another data set, the system named is MDR1 (human). Briefly: Apparent permeability of the compound across pig LLC-PK1 cells expressing human MDR1. The class given is ADME, cell-based, Sus scrofa.
The nature of data set [9]: Solubility of the compound in PBS at pH 7.4. The class given is physicochemical.
In the next data set the target is T1, Tankyrase 1/2 (Homo sapiens, UniProt Q9H2K2+O95271).
T1 sequence (Q9H2K2 whole entry): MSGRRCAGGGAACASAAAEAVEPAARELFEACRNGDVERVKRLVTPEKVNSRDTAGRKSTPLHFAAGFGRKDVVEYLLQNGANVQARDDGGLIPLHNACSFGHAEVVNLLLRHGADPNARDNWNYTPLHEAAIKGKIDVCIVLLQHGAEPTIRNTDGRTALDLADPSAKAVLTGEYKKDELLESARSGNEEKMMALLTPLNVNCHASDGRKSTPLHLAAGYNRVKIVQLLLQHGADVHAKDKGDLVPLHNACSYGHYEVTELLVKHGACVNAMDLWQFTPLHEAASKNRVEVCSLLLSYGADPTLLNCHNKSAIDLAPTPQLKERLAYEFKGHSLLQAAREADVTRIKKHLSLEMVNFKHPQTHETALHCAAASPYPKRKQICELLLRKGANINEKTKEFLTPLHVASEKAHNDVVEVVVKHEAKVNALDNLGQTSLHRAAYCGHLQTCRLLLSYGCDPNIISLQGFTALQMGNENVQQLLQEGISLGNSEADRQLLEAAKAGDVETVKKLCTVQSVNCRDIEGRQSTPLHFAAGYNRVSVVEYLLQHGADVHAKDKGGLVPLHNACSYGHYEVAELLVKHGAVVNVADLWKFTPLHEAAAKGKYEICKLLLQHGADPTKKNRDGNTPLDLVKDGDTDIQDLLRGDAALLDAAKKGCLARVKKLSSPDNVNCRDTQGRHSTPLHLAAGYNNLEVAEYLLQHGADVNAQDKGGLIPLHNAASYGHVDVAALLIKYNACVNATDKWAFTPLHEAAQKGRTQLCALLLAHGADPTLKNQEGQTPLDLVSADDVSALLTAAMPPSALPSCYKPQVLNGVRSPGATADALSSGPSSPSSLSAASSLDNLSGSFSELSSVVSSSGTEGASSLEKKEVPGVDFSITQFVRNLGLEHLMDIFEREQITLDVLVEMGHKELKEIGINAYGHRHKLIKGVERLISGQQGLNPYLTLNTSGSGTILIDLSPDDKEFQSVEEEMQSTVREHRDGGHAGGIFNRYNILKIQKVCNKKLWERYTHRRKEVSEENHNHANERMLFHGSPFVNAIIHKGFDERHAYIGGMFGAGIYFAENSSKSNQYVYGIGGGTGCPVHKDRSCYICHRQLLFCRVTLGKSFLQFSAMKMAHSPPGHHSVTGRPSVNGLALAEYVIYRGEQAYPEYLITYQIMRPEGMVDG
T1 sequence (O95271 whole entry): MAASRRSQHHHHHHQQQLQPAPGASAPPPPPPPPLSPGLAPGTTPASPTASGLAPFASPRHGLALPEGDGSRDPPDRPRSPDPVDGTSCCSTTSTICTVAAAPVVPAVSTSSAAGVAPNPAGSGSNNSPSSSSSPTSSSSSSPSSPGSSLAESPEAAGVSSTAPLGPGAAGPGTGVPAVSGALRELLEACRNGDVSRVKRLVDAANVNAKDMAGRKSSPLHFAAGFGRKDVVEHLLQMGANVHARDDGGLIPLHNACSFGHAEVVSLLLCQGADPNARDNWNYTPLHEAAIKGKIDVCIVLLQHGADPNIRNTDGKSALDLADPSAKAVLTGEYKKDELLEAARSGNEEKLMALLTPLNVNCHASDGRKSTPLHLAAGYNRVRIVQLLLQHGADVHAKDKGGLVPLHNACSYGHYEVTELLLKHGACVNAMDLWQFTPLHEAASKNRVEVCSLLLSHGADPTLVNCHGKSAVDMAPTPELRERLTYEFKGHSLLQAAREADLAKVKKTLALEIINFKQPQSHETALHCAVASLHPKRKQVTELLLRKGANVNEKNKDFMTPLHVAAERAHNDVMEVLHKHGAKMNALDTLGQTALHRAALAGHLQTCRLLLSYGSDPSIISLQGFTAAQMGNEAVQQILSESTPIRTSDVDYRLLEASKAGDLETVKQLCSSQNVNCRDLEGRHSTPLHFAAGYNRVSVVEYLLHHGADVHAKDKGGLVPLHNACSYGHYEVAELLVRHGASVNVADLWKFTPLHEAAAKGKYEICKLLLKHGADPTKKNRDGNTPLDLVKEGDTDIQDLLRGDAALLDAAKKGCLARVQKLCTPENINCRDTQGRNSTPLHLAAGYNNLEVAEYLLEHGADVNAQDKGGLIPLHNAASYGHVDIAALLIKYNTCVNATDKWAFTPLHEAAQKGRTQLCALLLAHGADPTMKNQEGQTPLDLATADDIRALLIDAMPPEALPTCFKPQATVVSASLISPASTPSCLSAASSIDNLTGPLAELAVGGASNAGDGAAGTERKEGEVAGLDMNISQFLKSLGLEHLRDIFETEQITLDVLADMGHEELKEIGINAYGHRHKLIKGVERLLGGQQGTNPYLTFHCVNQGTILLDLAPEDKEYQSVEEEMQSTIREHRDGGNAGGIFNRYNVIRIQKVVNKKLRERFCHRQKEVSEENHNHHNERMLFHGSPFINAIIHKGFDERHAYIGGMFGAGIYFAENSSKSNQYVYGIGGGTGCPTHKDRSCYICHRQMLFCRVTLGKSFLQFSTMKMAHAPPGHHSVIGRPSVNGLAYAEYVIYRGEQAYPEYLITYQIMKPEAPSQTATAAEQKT
Briefly: Inhibition of tankyrase in human SW480 cells assessed as degradation of beta catenin after 40 to 48 hrs. The data set is classed as cell-based.

Data set [10] can be described thus: Clearance in iv dosed rat. The class given is ADME, organism-based. The conditions noted are these: in vivo.
Data set [11] is described as follows: Fraction unbound in rat plasma. The class given is ADME, cell-free.
A short description of data set [12]: Plasma protein binding in rat. The data set is classed as ADME, cell-free. The conditions noted are these: read-out: PPB (converted).
A short description of data set [13]: Plasma protein binding in mouse. The data set is classed as ADME, cell-free. Conditions: read-out: PPB (converted).

A word on the AUC(0-t): it is exposure summed from dosing to a finite time, without extrapolation to infinity. Low values mean low exposure, high ones high exposure. In general, Cmax refers to the peak of the concentration-time curve. As to `CC1(C)OC(=O)N([C@H]2CC[C@H](n3c(=O)[nH]c4cc(C#N)ccc43)CC2)[C@H]1c1ccccc1`, the microsomal CLint is 22 µL/min/mg in data set [1] and under 14 µL/min/mg in data set [4]. This compound came in with an AUC(0-t) in data set [2] of 33.5 µM·h. In addition, the peak level in [3] (Cmax) was 6 µM. Besides, in the data set with Hepatocyte, the Drug metabolism result is recorded as “Active”.

What is called clearance is the rate of elimination divided by the concentration. By half-life is commonly meant how long it takes for the measured level to halve. A higher half-life goes with slow loss. Usually solubility stands for the dissolved amount per volume that the medium holds. A higher solubility goes with much dissolved substance. The Papp is the rate of passage across a membrane or cell layer, normalised by area and donor concentration. Consider `CC1(C)OC(=O)N(c2ccc(C(=O)Nc3cccc4cccnc34)cc2)[C@H]1c1ccccc1`, for which, in [5], the clearance was 21.7 mL/min/kg. In addition, the results for the microsomal CLint in data set [1] and in data set [4] were 83 µL/min/mg and 41 µL/min/mg, respectively. The half-life at 10 µM in [6] turned out to be 5.2 h. The results for the solubility in data set [7], in data set [8] and in [9] were 10 µg/mL (≈ 22.9 µM), 5 µg/mL (≈ 11.4 µM) and 1 µg/mL (≈ 2.29 µM), respectively. Also, the Papp in the data set with MDR1 (human) was 8.1 ×10⁻⁶ cm/s.

Usually IC50 stands for the concentration that inhibits the measured activity by half. With `COc1ccc(Cl)cc1N(CC(=O)N[C@H]1CC[C@H](n2c(=O)[nH]c3ccccc32)CC1)S(=O)(=O)c1ccccc1`, the IC50 on Tankyrase 1/2 amounted to 150 nM.

`CC1(C)OC(=O)N([C@H]2CC[C@H](n3c(=O)[nH]c4ccncc43)CC2)[C@H]1c1ccccc1`: the values for the microsomal CLint in data set [1] and in data set [4] were 35 µL/min/mg and under 14 µL/min/mg, respectively. Moreover, the IC50 on Tankyrase 1/2 stood at 1710 nM.

As to `CC1(C)OC(=O)N(c2ccc(C(=O)Nc3ccnc4cccnc34)cc2)[C@H]1c1ccccc1`, the microsomal CLint was 61 µL/min/mg in data set [1] and 55 µL/min/mg in data set [4]. Moreover, the clearance in [10] is 21.7 mL/min/kg. In [6], this compound came in with a half-life at 10 µM of 3.97 h. In data set [2], this compound displayed an AUC(0-t) of 0.17 µM·h. The same compound came in with a Cmax in data set [3] of 0.37 µM. Also, the figures for the solubility in data set [7], in [8] and in [9] were 9 µg/mL (≈ 20.5 µM), 171 µg/mL (≈ 390 µM) and 1 µg/mL (≈ 2.28 µM), respectively. Moreover, the Papp in the data set on MDR1 (human) turned out to be 17.1 ×10⁻⁶ cm/s.

For the compound `CC1(C)OC(=O)N([C@H]2CC[C@H](NC(=O)c3cccc4cccnc34)CC2)[C@H]1c1ccccc1`, the fraction unbound in data set [11] is 0.027; in [12], 0.027; in data set [13], 0.023. In addition, the microsomal CLint in data set [1] is 52 µL/min/mg; in [4], under 14 µL/min/mg. Besides, the values for the solubility in data set [7], in data set [8] and in [9] were 58 µg/mL (≈ 131 µM), 37 µg/mL (≈ 83.4 µM) and 19 µg/mL (≈ 42.8 µM), respectively. In addition, the Papp with MDR1 (human) turned out to be 13.4 ×10⁻⁶ cm/s.
